# Assay outcomes from PubChem.
# CDK5 p35 inh: blocks human CDK5/p35 kinase activity | inhibition, % at 10 µM | Recombinant CDK5/p35, ADP-Glo luminescence, 60 min | actives 0.01% (n = 330,000) | Q00535+Q15078 | AID 488839;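 active means highest replicate inhibition of at least 50% and at least 75% of replicates reaching 50%; inconclusive means only one of the two criteria met; inactive means both criteria failed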;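 further: plate controls were DMSO neutral control for no effect and GW8510 at 10 µM for full effect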
# Rtt109 HAT inh: blocks Candida albicans Rtt109/Vps75 acetyltransferase activity; inhibition, % at 34.9 µM; purified Rtt109/Vps75, ThioGlo CoA-SH fluorescence, 4 h; Q5AAJ8; actives 0.16% (n = 330,000);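 active means inhibition of at least 50% in every replicate; inconclusive means best replicate reaches 50% inhibition but some replicates fall short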
# Target sequence (Q5AAJ8 whole entry, looked up): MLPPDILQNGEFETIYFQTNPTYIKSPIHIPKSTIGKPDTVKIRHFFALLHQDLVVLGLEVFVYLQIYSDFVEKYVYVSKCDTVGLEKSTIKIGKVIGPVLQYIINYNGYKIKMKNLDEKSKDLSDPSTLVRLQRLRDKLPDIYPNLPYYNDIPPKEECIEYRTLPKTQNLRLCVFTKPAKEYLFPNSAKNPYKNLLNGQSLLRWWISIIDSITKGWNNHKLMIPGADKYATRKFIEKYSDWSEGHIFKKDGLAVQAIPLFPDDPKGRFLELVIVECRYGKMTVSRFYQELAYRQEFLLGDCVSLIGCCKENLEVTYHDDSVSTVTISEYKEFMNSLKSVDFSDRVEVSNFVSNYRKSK
# dFosB activator: activators of mouse delta FosB homodimer; P13346; purified delta FosB, TAMRA-CDK5 oligo fluorescence polarization; percent of positive-control signal above neutral wells; activation, % at 25 µM; actives 0.99% (n = 340,000);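 active means mean activation above about 17%, with every replicate also reaching it, limit read from the data, passing the limit was not always enough; inconclusive means only one of the two conditions met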
# CAL PDZ FP-1: blocks peptide binding to the human CAL PDZ domain. Q9HD26. purified CAL PDZ, TMR-peptide fluorescence polarization, 1 h. inhibition, % at 24.9 µM. actives 0.92% (n = 300,000). AID 602252;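 active means mean inhibition of at least 30% with at least half of replicates also reaching 30%; inconclusive means no clear call, values can overlap the other calls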;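 further: 0% = DMSO neutral control and 100% = excess unlabeled competitor peptide PRC23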
# CAL PDZ FP-2: inhibitors of human CAL PDZ peptide binding; inhibition, % at 20 µM; purified CAL PDZ, TMR-peptide fluorescence polarization, 1 h; Q9HD26; actives 0.02% (n = 330,000);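 active means highest replicate inhibition of at least 40%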;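 further: plate controls were DMSO neutral control wells for no effect and unlabeled competitor peptide control wells for full effect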
#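 Material: tagged CAL PDZ domain; buffer or medium: 25 mM sodium phosphate pH 7.4, 150 mM NaCl, TCEP, IgG, Thesit; compound dosing: single point, 20 µM; schedule: 1 h incubation at room temperature before polarization reading; measured by: FP readout, S and P plane fluorescence; read-out basis: percent inhibition from loss of millipolarization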
# Dyrk1A ADPGlo: Dyrk1A (rat) kinase inhibition | inhibition, % at 12.5 µM | ADP-Glo luminescence, NFATc1 peptide | Q63470 | actives 0.43% (n = 310,000); in the data active means inhibition above about 50%;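 further: plate controls were vehicle with enzyme for no effect and no enzyme for full effect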
# The depositor's hits bear a star; ? = inconclusive; . = not tested or not shown. In the library only some 2.2% were active in any assay of this set; here they are far more common.
SMILES,CDK5 p35 inh,Rtt109 HAT inh,dFosB activator,CAL PDZ FP-1,CAL PDZ FP-2,Dyrk1A ADPGlo
CCCCNC(=O)CN1C(=O)c2cccc(N)c2C1=O,0,-5,1,66*,-1,.
O=C(O)c1ccc(NC2=C/C(=N/S(=O)(=O)c3ccccc3)c3ccccc3C2=O)cc1,11,23,-1,-3,1,80*
COc1ccc(C(=O)NC(=C(Cl)Cl)S(=O)(=O)c2ccc(C)cc2)cc1,-1,-2,23*,-6,-3,-3
COc1ccc(-n2nnnc2SCC(=O)c2cccc(OC)c2)cc1,0,-4,-4,-1,-2,-4
Cc1nonc1C1CCCN1Cc1cn[nH]c1-c1ccc(-c2ccccc2)cc1 (stereo not given),0,9,-16,.,-2,15
CCN(CC)S(=O)(=O)c1cccc(NC(=O)COC(=O)C2CC3C=CC2C3)c1 (stereo not given),-1,-10,2,2,-1,-2
CNC(=O)c1ccc(NC(=O)/C=C/c2cccc(F)c2)cc1,1,-9,3,-1,-2,.
O=C(NC(N1CCOCC1)C(Cl)(Cl)Cl)c1ccc(F)cc1 (stereo not given),-2,.,8,76*,1,13
Cc1ccc2c(Cl)c(C(=O)NCC(c3ccco3)N3CCCC3)sc2c1 (stereo not given),1,0,-17,75*,-2,2
COC(=O)CC1C(=O)NCCN1C(=O)c1ccc([N+](=O)[O-])cc1 (stereo not given),-1,-2,1,70*,-1,2
Fc1ccccc1Cn1cc(C(=S)N2CCOCC2)c2ccccc21,-1,-4,-6,1,0,9
CCOC(=O)C1=C(C)NC(=S)N(C(C)=O)C1c1ccc(OC)c(OC)c1 (stereo not given),1,-8,-8,.,-1,-10
Cc1ccc(CC(C(=O)O)C(C)C(=O)Nc2ccc(F)cc2)cc1 (stereo not given),-1,3,3,5,.,-1
c1ccc(Nc2nc(N3CCCC3)nc(N3CCOCC3)n2)cc1,-1,6,-3,-3,0,17
CCOCC(=O)NC1CCc2cc(OC(=O)COCC)c(OC)c(OC)c2-c2ccc(SC)c(=O)cc21 (stereo not given),-1,5,-9,34*,0,-1
COc1ccc(Cc2nnc(NC(=O)Nc3cccc(OC)c3)s2)cc1,0,6,4,-4,1,2
CC(=O)N(c1ccc2oc(=O)sc2c1)S(=O)(=O)c1cccs1,-5,4,0,-5,0,-2
O=C(COC(=O)c1cc(=O)c2ccccc2o1)NCc1ccccc1,1,-9,-4,50*,-1,-2
COc1cc(/C=C/c2nnc3c4ccccc4ncn23)cc(OC)c1OC,2,1,27*,-7,-6,15
Cc1onc(-c2ccccc2)c1C(=O)NC(=S)NNC(=O)c1ccncc1,-3,0,-10,-3,-4,1
COc1ccccc1C(=O)CSc1nccn1C,3,54*,7,-2,-3,2
CC1(C)OC(=O)N(c2ccccc2)C12C=Cc1cc(Br)ccc1O2 (stereo not given),-2,53*,-5,-2,-4,1
Cc1cc(C)nc(Oc2ccc(Br)cc2)n1,-1,-3,-5,4,0,5
Cc1ccccc1NC1=C(Cl)C(=O)N(C2CCCCC2)C1=O,.,-4,1,-3,-1,1
O=C(O)c1ccccc1NS(=O)(=O)c1cccc(C(F)(F)F)c1,-1,0,-1,.,-4,-1
Fc1ccc(Cn2cc(C(=S)N3CCOCC3)c3ccccc32)cc1,-1,11,-7,52*,15,1
COc1ccccc1CNC(=O)COC(=O)CC1CC2CCC1C2 (stereo not given),-1,-4,-9,80*,0,-3
